In ChEMBL document CHEMBL2169749 (J Med Chem, 2012):
Converted amounts (≈) assume the structure as drawn.

Key:
[1] = Intrinsic clearance in rat liver microsomes in presence of NADPH; assay type: ADME, Microsome; details: read-out: CLH
How it was run: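 Incubation with rat liver microsomes in the presence of an NADPH-generating system, n = 2.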

[2] = tested on: Rattus norvegicus; test: Antiinflammatory activity in rat assessed as inhibition of LPS-induced TNFalpha production at 3.2 mg/kg, po administered 4 hrs prior to LPS-challenge measured after 1 to 1.5 hrs by ELISA relative to vehicle-treated control; assay type: functional
How it was run: (§1)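 Rats dosed orally with compound suspended in 0.5% methylcellulose/0.1% Tween-80, 4 h before LPS (10 μg/animal, ip). At 1.0 or 1.5 h after LPS, retro-orbital blood collected into heparin under anesthesia. Plasma diluted one-fifth and assayed by rat TNF-α ELISA. Percent inhibition taken relative to vehicle group (n = 3−4).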

[3] = tested on: THP-1; test: Antiinflammatory activity in human THP1 cells assessed as inhibition of LPS-induced TNFalpha production after 20 hrs; assay type: functional, cell-based; details: THP-1, 20 h
How it was run: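 THP-1 human monocytic cells kept in RPMI 1640 with 10% FBS, penicillin and streptomycin at 37 °C, 5% CO2. Cells (1 × 10^5/well) stimulated with LPS (10 μg/mL final, E. coli 055:B5) with compound or 0.1% DMSO vehicle for 20 h at 37 °C. Supernatant TNF-α compared with DMSO control. IC50 given as mean of triplicate experiments.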

[4] = tested on: Rattus norvegicus; test: Antiinflammatory activity in Lewis rat assessed as suppression of Mycobacterium tuberculosis adjuvant-induced paw edema at 1 mg/kg, po administered QD from days 15 to 24 post adjuvant-challenge measured on day 25 relative to vehicle-treated control; assay type: functional
How it was run: (§2)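 Female Lewis rats, 7 weeks old; arthritis induced on day 0 by 0.5 mg M. tuberculosis in 50 μL liquid paraffin injected into right hind footpad. Randomized on day 15 (n ≥ 5) by left hind paw volume increase and body weight; drug suspended in 0.5% methylcellulose given orally once daily days 15–24. Left hind paw volume measured day 25 by water displacement plethysmometry; edema expressed as percentage of control.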

[5] = tested on: Rattus norvegicus; test: (§3) Oral bioavailability in Sprague-Dawley rat at 1 mg/kg; assay type: ADME, organism-based; details: in vivo
How it was run: (§4)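 Sprague-Dawley rats given 1 mg/kg iv and po, compound dissolved in PEG400. Plasma obtained by centrifugation of collected blood, drug levels quantified by LC/MS/MS. Values are mean ± SD of n = 3.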

[6] = tested on: Rattus norvegicus; test: (§5) AUC in Sprague-Dawley rat at 1 mg/kg, po; assay type: ADME, organism-based, Plasma; design: dose 1 mg/kg, route oral; details: in vivo; how it was run: as §4
[7] = Half life in Sprague-Dawley rat at 1 mg/kg, iv; assay type: ADME, organism-based; design: dose 1 mg/kg, route intravenous; details: in vivo; how it was run: as §4
[8] = Volume of distribution at steady state in Sprague-Dawley rat at 1 mg/kg, iv; assay type: ADME, organism-based; design: dose 1 mg/kg, route intravenous; details: in vivo, read-out: Vdss; how it was run: as §4
[9] = Permeability of the compound by PAMPA assay at pH 6.5; assay type: ADME; details: read-out: permeability
How it was run: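 PAMPA with pION membrane lipid, donor buffer pH 6.5, n = 2.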

[10] = tested on: Rattus norvegicus; test: Antiinflammatory activity in rat assessed as inhibition of LPS-induced TNFalpha production at 1 mg/kg, po administered 4 hrs prior to LPS-challenge measured after 1 to 1.5 hrs by ELISA relative to vehicle-treated control; assay type: functional; how it was run: as §1
[11] = as §3; assay type: ADME, organism-based; details: Sprague-Dawley, in vivo; how it was run: as §4
[12] = as §5; assay type: ADME, organism-based, Plasma; design: dose 1 mg/kg, route oral; details: Sprague-Dawley, plasma; how it was run: as §4
[13] = Total clearance in Sprague-Dawley rat at 1 mg/kg, iv; assay type: ADME, organism-based; design: dose 1 mg/kg, route intravenous; details: in vivo; how it was run: as §4
[14] = Solubility of the compound at pH 6.8; assay type: physicochemical; details: buffer
[15] = biological target: Voltage-gated inwardly rectifying potassium channel KCNH2 (Homo sapiens, UniProt Q12809); test: Inhibition of human ERG by Rb ion flux assay
Chain of Voltage-gated inwardly rectifying potassium channel KCNH2 (Q12809 whole entry): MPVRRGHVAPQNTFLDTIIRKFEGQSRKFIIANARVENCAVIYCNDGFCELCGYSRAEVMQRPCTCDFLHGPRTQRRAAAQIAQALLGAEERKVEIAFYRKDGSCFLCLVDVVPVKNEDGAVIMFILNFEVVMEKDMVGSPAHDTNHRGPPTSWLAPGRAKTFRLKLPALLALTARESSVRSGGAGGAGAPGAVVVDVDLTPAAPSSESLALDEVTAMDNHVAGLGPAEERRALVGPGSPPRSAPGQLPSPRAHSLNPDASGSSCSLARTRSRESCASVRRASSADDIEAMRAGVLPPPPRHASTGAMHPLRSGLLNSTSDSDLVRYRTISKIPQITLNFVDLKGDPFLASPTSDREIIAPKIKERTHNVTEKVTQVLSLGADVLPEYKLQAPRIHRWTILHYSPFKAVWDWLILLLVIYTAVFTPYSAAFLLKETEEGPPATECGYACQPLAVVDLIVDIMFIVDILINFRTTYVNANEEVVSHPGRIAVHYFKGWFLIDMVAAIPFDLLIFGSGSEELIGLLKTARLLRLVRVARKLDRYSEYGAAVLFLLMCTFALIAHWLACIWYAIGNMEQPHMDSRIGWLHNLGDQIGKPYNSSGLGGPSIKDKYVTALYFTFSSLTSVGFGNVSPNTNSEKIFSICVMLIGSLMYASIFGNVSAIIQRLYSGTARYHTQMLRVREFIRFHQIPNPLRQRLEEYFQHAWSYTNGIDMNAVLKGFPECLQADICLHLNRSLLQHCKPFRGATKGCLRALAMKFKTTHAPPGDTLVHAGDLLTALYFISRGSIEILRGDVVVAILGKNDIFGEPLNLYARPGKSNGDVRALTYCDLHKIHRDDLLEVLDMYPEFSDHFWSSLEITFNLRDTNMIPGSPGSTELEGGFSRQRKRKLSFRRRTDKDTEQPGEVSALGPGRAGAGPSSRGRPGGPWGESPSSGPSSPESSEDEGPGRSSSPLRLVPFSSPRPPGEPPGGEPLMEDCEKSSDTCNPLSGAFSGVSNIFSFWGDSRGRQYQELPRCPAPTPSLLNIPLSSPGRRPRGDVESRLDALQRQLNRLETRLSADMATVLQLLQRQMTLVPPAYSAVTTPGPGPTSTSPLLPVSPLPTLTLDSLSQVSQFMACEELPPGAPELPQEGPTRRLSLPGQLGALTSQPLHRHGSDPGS

[16] = biological target: Cytochrome P450 2C9 (Homo sapiens, UniProt P11712); test: Inhibition of CYP2C9; assay type: ADME
Chain of Cytochrome P450 2C9 (P11712 whole entry): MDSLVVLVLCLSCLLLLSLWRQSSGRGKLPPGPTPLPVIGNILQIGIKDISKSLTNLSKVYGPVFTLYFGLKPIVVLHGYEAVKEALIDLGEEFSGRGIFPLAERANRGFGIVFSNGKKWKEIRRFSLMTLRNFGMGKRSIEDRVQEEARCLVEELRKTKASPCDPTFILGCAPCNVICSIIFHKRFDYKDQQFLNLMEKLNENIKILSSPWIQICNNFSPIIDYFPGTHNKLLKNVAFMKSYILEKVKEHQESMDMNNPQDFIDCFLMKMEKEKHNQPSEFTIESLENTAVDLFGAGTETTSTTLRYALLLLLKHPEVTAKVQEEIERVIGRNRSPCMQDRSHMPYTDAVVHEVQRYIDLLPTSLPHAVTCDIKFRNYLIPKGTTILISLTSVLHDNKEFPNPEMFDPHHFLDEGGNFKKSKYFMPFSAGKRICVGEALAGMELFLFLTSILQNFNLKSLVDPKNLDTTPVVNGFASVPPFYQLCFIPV

[17] = biological target: Cytochrome P450 2D6 (Homo sapiens, UniProt P10635); test: Inhibition of CYP2D6; assay type: ADME
Chain of Cytochrome P450 2D6 (P10635 whole entry): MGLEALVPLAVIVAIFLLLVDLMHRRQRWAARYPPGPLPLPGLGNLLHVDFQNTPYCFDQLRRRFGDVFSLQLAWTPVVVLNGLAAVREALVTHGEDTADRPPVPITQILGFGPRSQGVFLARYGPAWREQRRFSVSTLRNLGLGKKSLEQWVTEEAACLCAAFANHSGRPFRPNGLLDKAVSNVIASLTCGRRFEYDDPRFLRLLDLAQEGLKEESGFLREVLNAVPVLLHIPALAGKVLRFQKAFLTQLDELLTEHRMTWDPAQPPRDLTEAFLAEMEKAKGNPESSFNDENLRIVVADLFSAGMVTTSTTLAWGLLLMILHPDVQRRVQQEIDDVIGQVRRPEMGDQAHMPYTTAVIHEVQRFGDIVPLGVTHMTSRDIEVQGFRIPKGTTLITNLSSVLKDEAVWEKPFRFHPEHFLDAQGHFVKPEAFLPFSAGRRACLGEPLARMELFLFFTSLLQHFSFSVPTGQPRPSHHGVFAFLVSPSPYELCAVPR

[18] = biological target: Cytochrome P450 2C19 (Homo sapiens, UniProt P33261); test: Inhibition of CYP2C19; assay type: ADME
Chain of Cytochrome P450 2C19 (P33261 whole entry): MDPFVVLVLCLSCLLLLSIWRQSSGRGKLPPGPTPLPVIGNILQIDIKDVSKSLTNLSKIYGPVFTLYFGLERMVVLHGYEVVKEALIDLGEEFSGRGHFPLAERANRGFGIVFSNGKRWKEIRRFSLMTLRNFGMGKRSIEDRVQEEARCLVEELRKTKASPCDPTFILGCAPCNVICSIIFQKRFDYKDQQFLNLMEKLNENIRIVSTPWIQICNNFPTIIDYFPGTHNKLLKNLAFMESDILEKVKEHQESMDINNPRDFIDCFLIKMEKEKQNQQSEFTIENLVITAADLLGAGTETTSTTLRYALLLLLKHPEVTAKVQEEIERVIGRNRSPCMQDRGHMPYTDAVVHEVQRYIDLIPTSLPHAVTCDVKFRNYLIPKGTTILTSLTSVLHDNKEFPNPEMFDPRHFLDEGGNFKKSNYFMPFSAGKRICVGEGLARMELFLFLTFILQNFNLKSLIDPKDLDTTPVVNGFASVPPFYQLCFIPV

[19] = biological target: T1, Cytochrome P450 1A2 (Homo sapiens, UniProt P05177); test: Inhibition of CYP1A2; assay type: ADME
T1 sequence (P05177 whole entry): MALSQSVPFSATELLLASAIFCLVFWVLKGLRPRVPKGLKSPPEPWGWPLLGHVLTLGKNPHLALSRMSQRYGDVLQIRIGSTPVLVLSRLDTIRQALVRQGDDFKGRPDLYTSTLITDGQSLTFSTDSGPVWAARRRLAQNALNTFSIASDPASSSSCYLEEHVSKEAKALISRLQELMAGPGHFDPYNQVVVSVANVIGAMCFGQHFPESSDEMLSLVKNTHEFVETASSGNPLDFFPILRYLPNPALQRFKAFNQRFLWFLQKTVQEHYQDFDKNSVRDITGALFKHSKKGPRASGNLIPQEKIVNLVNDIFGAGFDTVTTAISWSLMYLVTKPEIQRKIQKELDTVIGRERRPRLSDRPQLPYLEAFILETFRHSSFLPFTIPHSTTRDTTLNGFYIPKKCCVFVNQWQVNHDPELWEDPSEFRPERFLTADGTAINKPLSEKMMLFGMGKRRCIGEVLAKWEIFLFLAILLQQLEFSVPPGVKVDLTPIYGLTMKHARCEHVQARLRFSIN

[20] = biological target: Mitogen-activated protein kinase 9 (Homo sapiens, UniProt P45984); test: Inhibition of human recombinant JNK2alpha2-mediated ATF-2 phosphorylation after 30 mins by immunoblotting method
Chain of Mitogen-activated protein kinase 9 (P45984 whole entry): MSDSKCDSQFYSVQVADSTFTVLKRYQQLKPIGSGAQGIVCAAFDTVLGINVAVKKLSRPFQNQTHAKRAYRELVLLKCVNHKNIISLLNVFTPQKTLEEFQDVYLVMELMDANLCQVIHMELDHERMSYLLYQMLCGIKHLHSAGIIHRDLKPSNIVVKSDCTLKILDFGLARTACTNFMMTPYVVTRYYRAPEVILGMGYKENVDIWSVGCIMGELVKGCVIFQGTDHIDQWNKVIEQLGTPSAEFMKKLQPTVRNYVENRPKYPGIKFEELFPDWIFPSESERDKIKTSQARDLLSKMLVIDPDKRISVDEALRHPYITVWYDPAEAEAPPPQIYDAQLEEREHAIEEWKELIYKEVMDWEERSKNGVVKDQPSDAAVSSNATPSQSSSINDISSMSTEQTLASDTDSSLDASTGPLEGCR

[21] = biological target: Mitogen-activated protein kinase 11 (Homo sapiens, UniProt Q15759); test: Inhibition of human MAPK p38beta by Z'-LYTE assay
Chain of Mitogen-activated protein kinase 11 (Q15759 whole entry): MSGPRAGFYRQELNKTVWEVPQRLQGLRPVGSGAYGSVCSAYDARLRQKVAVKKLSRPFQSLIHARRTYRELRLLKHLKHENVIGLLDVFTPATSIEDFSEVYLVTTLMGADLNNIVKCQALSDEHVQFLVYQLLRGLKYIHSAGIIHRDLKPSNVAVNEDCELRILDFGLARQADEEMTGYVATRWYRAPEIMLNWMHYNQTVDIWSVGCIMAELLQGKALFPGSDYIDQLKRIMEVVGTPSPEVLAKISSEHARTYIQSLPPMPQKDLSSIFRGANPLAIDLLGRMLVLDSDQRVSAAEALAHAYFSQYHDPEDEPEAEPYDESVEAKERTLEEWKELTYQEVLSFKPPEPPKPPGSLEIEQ
How it was run: (§6)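 Human p38α or p38β kinase activity measured by Z′-Lyte kinase assay system.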

[22] = biological target: Mitogen-activated protein kinase 14 (Homo sapiens, UniProt Q16539); test: Inhibition of human MAPK p38alpha by Z'-LYTE assay; how it was run: as §6
Chain of Mitogen-activated protein kinase 14 (Q16539 whole entry, looked up): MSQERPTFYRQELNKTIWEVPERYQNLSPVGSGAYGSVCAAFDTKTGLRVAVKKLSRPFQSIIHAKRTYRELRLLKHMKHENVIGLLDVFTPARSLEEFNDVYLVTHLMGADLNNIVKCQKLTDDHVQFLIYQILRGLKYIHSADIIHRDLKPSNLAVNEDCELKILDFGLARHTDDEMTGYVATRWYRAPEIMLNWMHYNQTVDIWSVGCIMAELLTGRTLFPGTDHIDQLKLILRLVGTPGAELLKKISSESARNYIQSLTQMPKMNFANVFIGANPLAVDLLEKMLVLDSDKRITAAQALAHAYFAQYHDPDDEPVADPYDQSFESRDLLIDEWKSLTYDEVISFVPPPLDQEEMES

[23] = tested on: Rattus norvegicus; test: Antiinflammatory activity in po dosed Lewis rat assessed as suppression of Mycobacterium tuberculosis adjuvant-induced paw edema administered QD from days 15 to 24 post adjuvant-challenge measured on day 25 relative to vehicle-treated control; assay type: functional; details: 600 h; how it was run: as §2
[24] = tested on: Rattus norvegicus; test: Antiinflammatory activity in po dosed rat assessed as inhibition of LPS-induced TNFalpha production administered 4 hrs prior to LPS-challenge measured after 1 to 1.5 hrs by ELISA relative to vehicle-treated control; assay type: functional; how it was run: as §1
[25] = Half life in rat liver homogenate; assay type: ADME, tissue-based

O=c1ccc(-c2c(-c3ccccc3)nn3ccccc23)nn1CC1(O)CCCCC1
CLint scaled [1]: 195 mL/min/kg | inhibition in vivo at 3.2 mg/kg [2]: 43% | IC50 [3]: 14 nM

Cc1ccccc1-n1nc(-c2c(-c3ccc(F)cc3)nn3c2NC[C@H](O)C3)ccc1=O
Activity [4]: 51% | F [5]: 81% | AUC [6]: 457 ng·h/mL | half-life [7]: 9.01 h | Vd [8]: 4.21 L/kg | Papp [9]: 17 ×10⁻⁶ cm/s | IC50 [3]: 1.8 nM | inhibition in vivo at 1 mg/kg [10]: 89%

Cc1ccccc1-n1nc(-c2c(-c3ccc(F)cc3)nn3c2N[C@H](CO)CC3)ccc1=O
Activity [4]: 62.3% | bioavailability [11]: 100% | AUC [12]: 4500 ng·h/mL | half-life [7]: 5.95 h | Vd [8]: 0.98 L/kg | Papp [9]: 22 ×10⁻⁶ cm/s | clearance [13]: 3.8 mL/min/kg | IC50 [3]: 0.37 nM | inhibition in vivo at 1 mg/kg [10]: 98%

Cc1ccccc1-n1nc(-c2c(-c3ccc(F)cc3)nn3c2NC[C@@H](CO)C3)ccc1=O [AS1940477]
solubility [14]: 42 µg/mL (≈ 97.3 µM) | IC50 [15]: > 100000 nM | IC50 [16]: 19000 nM | IC50 [17]: > 50000 nM | IC50 [18]: > 50000 nM | IC50 [19]: > 50000 nM | IC50 [20]: > 10000 nM | IC50 [21]: 36 nM | IC50 [22]: 11 nM | ED30 [23]: 0.15 mg/kg | ED50 [24]: 0.05 mg/kg | Activity [4]: 71.3% | F [5]: 61.8% | AUC [6]: 1518 ng·h/mL | half-life [7]: 5.15 h | Vd [8]: 0.77 L/kg | Papp [9]: 19.7 ×10⁻⁶ cm/s | IC50 [3]: 0.6 nM | inhibition in vivo at 1 mg/kg [10]: 92%

O=c1ncn2nc(Sc3ccc(F)cc3F)ccc2c1-c1c(Cl)cccc1Cl [NEFLAMAPIMOD]
ED30 [23]: 92 mg/kg | ED50 [24]: 39.9 mg/kg

Cc1ccccc1-n1nc(-c2c(-c3ccc(F)cc3)nn3c2OCCC3)ccc1=O
IC50 [3]: 10 nM | inhibition in vivo at 1 mg/kg [10]: 33%

Cc1ccccc1-n1nc(-c2c(-c3ccc(F)cc3)nn3c2N[C@@H](CO)CC3)ccc1=O
Papp [9]: 23 ×10⁻⁶ cm/s | IC50 [3]: 0.46 nM | inhibition in vivo at 1 mg/kg [10]: 98%

CNc1c(-c2ccc(=O)n(-c3ccccc3C)n2)c(-c2ccc(F)cc2)nn1C
Activity [4]: 37% | bioavailability [11]: 28.6% | AUC [12]: 235 ng·h/mL | half-life [7]: 0.66 h | Vd [8]: 0.65 L/kg | Papp [9]: 30 ×10⁻⁶ cm/s | clearance [13]: 20.6 mL/min/kg | half-life [25]: 0.66 h | CLint scaled [1]: 213 mL/min/kg | IC50 [3]: 6 nM | inhibition in vivo at 1 mg/kg [10]: 86%

Cc1ccccc1-n1nc(-c2c(-c3ccc(F)cc3)nn3c2NC[C@@H](O)C3)ccc1=O
Activity [4]: 61.4% | F [5]: 67.7% | AUC [6]: 763 ng·h/mL | half-life [7]: 3.89 h | Vd [8]: 1.23 L/kg | Papp [9]: 16 ×10⁻⁶ cm/s | IC50 [3]: 0.85 nM | inhibition in vivo at 1 mg/kg [10]: 94%

Cc1ccccc1-n1nc(-c2c(-c3ccc(F)cc3)nn3c2NCCC3)ccc1=O
Papp [9]: 30 ×10⁻⁶ cm/s | CLint scaled [1]: 94 mL/min/kg | IC50 [3]: 1 nM | inhibition in vivo at 1 mg/kg [10]: 93%

Cc1ccccc1-n1nc(-c2c(-c3ccc(F)cc3)nn3c2NCC(CN2CCN(C)CC2)C3)ccc1=O (centres undefined)
Papp [9]: 21 ×10⁻⁶ cm/s | IC50 [3]: 1.1 nM | inhibition in vivo at 1 mg/kg [10]: 88%

Cc1ccc(-n2nc(C(C)(C)C)cc2NC(=O)Nc2ccc(OCCN3CCOCC3)c3ccccc23)cc1 [DORAMAPIMOD]
ED30 [23]: 5.8 mg/kg | ED50 [24]: 2.6 mg/kg

Cc1ccccc1-n1nc(-c2c(-c3ccc(F)cc3)nn3c2NC[C@H](CO)C3)ccc1=O
Activity [4]: 59.7% | F [5]: 103.6% | AUC [6]: 1217 ng·h/mL | half-life [7]: 3.82 h | Vd [8]: 1.11 L/kg | IC50 [3]: 0.95 nM | inhibition in vivo at 1 mg/kg [10]: 92%

Cc1ccccc1-n1nc(-c2c(-c3ccc(F)cc3)nn3c2NCC3)ccc1=O
IC50 [3]: 106 nM

Cc1ccccc1-n1nc(-c2c(-c3ccc(F)cc3)nn3cc(CO)cnc23)ccc1=O
IC50 [3]: 23 nM | inhibition in vivo at 1 mg/kg [10]: 11%
